In ChEMBL document CHEMBL4616603, “Luciferase-based HMG-CoA reductase degradation assay for activity and selectivity profiling of oxy(lano)sterols” (Bioorg Med Chem, 2020):
Activity calls are given as the source filed them. The rule behind the calls is not given here.

Key:
Type in all cases: cell-based
[1] = target: T1, 3-hydroxy-3-methylglutaryl-coenzyme A reductase (Homo sapiens) (UniProt P04035); test: (§1) Induction of human HMGCR-dCat-ELuc degradation expressed in HEK293 cells assessed as reduction in luciferase activity after 4 hrs by luciferase reporter assay
T1 sequence (whole entry): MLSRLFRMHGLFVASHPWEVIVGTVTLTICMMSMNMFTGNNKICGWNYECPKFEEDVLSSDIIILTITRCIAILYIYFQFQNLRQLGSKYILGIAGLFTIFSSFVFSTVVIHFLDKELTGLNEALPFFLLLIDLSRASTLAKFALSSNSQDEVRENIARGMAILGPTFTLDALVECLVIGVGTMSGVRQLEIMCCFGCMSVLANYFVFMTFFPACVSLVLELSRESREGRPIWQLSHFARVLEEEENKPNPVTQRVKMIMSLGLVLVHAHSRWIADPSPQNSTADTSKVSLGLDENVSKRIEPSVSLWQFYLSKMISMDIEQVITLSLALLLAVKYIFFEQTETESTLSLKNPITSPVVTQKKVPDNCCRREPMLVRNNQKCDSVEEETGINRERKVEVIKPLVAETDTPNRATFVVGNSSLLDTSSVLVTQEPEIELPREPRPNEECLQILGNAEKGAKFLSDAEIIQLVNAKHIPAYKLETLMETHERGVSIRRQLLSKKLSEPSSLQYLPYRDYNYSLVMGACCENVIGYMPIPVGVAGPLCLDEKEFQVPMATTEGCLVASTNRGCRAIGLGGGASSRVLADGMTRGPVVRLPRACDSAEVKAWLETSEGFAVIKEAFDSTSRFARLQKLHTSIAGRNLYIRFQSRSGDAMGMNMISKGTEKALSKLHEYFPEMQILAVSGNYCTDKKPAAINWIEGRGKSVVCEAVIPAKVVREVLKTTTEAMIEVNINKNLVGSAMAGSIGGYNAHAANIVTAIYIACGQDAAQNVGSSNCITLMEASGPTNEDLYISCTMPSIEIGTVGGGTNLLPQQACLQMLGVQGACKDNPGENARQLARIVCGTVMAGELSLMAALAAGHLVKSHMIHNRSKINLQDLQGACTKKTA
Outline: (§2)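 HEK293 clone stably expressing HMGCR-dCat-ELuc, kept under 0.4 mg/mL G418 and picked from limiting-dilution clones. Cells exposed to compound for 4 h, then luciferase activity read as a measure of reporter protein level. Compounds came from 10 mM DMSO stocks (ethanol stock for 25HC). SD of triplicate experiments.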

[2] = target: T2, 3-hydroxy-3-methylglutaryl-coenzyme A reductase (Homo sapiens, UniProt P04035); test: as §1; outline: as §2
T2 sequence (P04035 whole entry): T1 sequence (whole entry)

[3] = target: T3, Sterol regulatory element-binding protein 1 (Homo sapiens) (UniProt P36956); test: Inhibition of SREBP (unknown origin) expressed in HEK293 cells assessed as reduction in LDLr promotor activity after 24 hrs by luciferase reporter assay
T3 sequence (whole entry): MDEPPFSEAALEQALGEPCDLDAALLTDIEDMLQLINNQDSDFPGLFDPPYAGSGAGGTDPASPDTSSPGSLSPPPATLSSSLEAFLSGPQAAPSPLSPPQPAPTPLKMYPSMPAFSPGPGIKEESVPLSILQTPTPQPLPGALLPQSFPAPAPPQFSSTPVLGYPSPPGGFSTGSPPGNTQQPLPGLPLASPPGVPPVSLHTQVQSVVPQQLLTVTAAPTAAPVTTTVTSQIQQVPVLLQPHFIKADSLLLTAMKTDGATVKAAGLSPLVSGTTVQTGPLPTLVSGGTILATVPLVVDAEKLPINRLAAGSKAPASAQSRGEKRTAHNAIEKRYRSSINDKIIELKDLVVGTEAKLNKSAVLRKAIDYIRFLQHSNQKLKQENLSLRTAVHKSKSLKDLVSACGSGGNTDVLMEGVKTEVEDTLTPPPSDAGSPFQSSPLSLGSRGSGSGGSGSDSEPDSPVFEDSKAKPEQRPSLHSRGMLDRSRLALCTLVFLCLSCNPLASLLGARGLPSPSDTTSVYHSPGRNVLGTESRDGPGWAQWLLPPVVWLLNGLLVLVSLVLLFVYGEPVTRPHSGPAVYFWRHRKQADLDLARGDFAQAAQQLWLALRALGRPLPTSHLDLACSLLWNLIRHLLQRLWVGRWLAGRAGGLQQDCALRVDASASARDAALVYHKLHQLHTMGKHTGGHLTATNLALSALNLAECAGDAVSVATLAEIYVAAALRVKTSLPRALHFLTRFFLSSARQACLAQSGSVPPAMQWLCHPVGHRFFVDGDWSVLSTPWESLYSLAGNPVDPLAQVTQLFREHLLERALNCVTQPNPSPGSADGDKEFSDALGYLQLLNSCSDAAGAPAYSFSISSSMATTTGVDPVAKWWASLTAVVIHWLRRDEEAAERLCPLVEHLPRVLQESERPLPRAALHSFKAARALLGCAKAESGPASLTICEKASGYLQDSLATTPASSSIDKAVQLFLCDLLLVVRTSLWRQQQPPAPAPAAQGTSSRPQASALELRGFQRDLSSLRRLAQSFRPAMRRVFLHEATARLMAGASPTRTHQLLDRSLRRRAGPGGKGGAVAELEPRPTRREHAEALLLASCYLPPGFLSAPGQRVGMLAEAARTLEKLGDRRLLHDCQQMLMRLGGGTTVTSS
Outline: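 HEK293 cells transiently co-transfected with pGL4-LDLr-luciferase and pCMV-beta-galactosidase. After 24 h the medium was changed to DMEM with 10% LPDS, compounds were added, and culture continued for 24 h. Luciferase was read and normalized to beta-galactosidase activity. Mean ± SD, n = 3.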

[4] = target: T1, 3-hydroxy-3-methylglutaryl-coenzyme A reductase (Homo sapiens); test: Induction of human HMGCR-dCat-ELuc degradation expressed in HEK293 cells assessed as reduction in luciferase activity at 10 uM measured at <4 hrs by luciferase reporter assay
Outline: (§3)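 Time-course degradation assay in the stable HMGCR-dCat-ELuc HEK293 line. Compound at 10 µM, alone or together with the VCP inhibitor CB5083 at 10 µM, for the indicated times. Reporter level read by luciferase activity.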

[5] = target: T1, 3-hydroxy-3-methylglutaryl-coenzyme A reductase (Homo sapiens); test: Induction of human HMGCR-dCat-ELuc degradation expressed in HEK293 cells assessed as reduction in luciferase activity at 10 uM measured at <4 hrs in presence of VCP inhibitor CB5083 by luciferase reporter assay; outline: as §3
[6] = target: T1, 3-hydroxy-3-methylglutaryl-coenzyme A reductase (Homo sapiens); test: Induction of human HMGCR-dCat-ELuc degradation expressed in HEK293 cells assessed as reduction in luciferase activity after 8 hrs by luciferase reporter assay
Outline: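 Stable HMGCR-dCat-ELuc HEK293 clone (G418 0.4 mg/mL selection) treated for 8 h, then assayed for luciferase activity. In some runs, cells were co-treated with the SQS inhibitor TAK-475 at 10 µM. Mean and SD from biological replicates (n = 4 or 8).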

[7] = target: T1, 3-hydroxy-3-methylglutaryl-coenzyme A reductase (Homo sapiens); test: Induction of human HMGCR-dCat-ELuc degradation expressed in HEK293 cells assessed as reduction in luciferase activity measured after 8 hrs in presence of SQS inhibitor TAK-475 by luciferase reporter assay
Outline: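 Stable HEK293 HMGCR-dCat-ELuc clone (G418-selected, single clone) was given graded compound concentrations together with 10 µM TAK-475 (SQS inhibitor) for 8 h. The read-out was luciferase activity. Data are mean and SD of biological replicates, n = 4.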

[8] = target: T1, 3-hydroxy-3-methylglutaryl-coenzyme A reductase (Homo sapiens); test: Induction of human HMGCR-dCat-ELuc degradation expressed in HEK293 cells assessed as reduction in luciferase activity measured after 8 hrs by luciferase reporter assay
Outline: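 Stable HEK293 clone expressing HMGCR-dCat-ELuc, selected with 0.4 mg/mL G418 and isolated by limiting dilution. Cells were given graded compound concentrations without TAK-475 for 8 h. HMGCR-dCat-ELuc level was read as luciferase activity. Data are mean and SD.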

C[C@H](CCCC(C)(C)O)[C@H]1CC[C@H]2[C@@H]3CC=C4C[C@@H](O)CC[C@]4(C)[C@H]3CC[C@]12C
Activity [1]: Dose-dependent effect | EC50 [2]: 630 nM | inhibition [3]: Active

C[C@H](CCC(O)C(C)(C)O)[C@H]1CC[C@@]2(C)C3=C(CC[C@]12C)[C@@]1(C)CC[C@H](O)C(C)(C)[C@@H]1CC3 (stereo partly drawn)
Activity [1]: Active | inhibition [3]: Active

CC(C)OP(=O)(OC(C)C)C(Cc1cc(C(C)(C)C)c(O)c(C(C)(C)C)c1)P(=O)(OC(C)C)OC(C)C [APOMINE]
Activity [4]: Active | Activity [1]: Dose-dependent effect | EC50 [2]: 470 nM | Activity [5]: inactive | inhibition [3]: inactive

CC(C)CCC[C@@H](C)[C@H]1CC[C@H]2[C@@H]3CC=C4C(C)(C)[C@@H](O)CC[C@]4(C)[C@H]3CC[C@]12C
Activity [1]: inactive | inhibition [3]: inactive

C[C@H](CCCC(C)(C)O)[C@H]1CC[C@H]2[C@@H]3CCC4=CC(=O)CC[C@]4(C)[C@H]3CC[C@]12C
Activity [1]: inactive | inhibition [3]: Active

CC(C)CCC[C@@H](C)[C@H]1CC[C@H]2[C@@H]3CC=C4C[C@@H](O)CC[C@]4(CO)[C@H]3CC[C@]12C
Activity [1]: inactive | inhibition [3]: inactive

C[C@H](CCC1OC1(C)C)[C@H]1CC[C@@]2(C)C3=C(CC[C@]12C)[C@@]1(C)CC[C@H](O)C(C)(C)[C@@H]1CC3 (stereo partly drawn)
Activity [1]: Active | inhibition [3]: Active

C[C@H](CCCO)[C@H]1CC[C@@]2(C)C3=C(CC[C@]12C)[C@@]1(C)CC[C@H](O)C(C)(C)[C@@H]1CC3
Activity [1]: Active | inhibition [3]: inactive

CC(C)CCC[C@@H](C)[C@H]1CC[C@@]2(C)C3=C(CC[C@]12C)[C@@]1(C)CC[C@H](O)C(C)(C)[C@@H]1CC3
Activity [1]: inactive | inhibition [3]: inactive

COc1cccc([C@H]2O[C@H](CC(=O)N3CCC(CC(=O)O)CC3)C(=O)N(CC(C)(C)COC(C)=O)c3ccc(Cl)cc32)c1OC
Activity [6]: inactive

C[C@H](CCCC(C)(C)O)[C@H]1CC[C@@]2(C)C3=C(CC[C@]12C)[C@@]1(C)CC[C@H](O)C(C)(C)[C@@H]1CC3
Activity [1]: Active | inhibition [3]: Active

C[C@H](CCCC(C)(C)O)[C@H]1CC[C@H]2[C@@H]3C[C@@H](O)[C@@]4(O)C[C@@H](O)CC[C@]4(C)[C@H]3CC[C@]12C
Activity [1]: Active | inhibition [3]: inactive

CC(C)CCC[C@@H](C)[C@H]1CC[C@@]2(C)C3=C(C(=O)C[C@]12C)[C@@]1(C)CC[C@H](O)C(C)(C)[C@@H]1CC3=O
Activity [1]: Active | inhibition [3]: inactive

CC(=O)N1CCN(c2ccc(OCC3COC(Cn4ccnc4)(c4ccc(Cl)cc4Cl)O3)cc2)CC1 (stereo not drawn)
Activity [7]: inactive | Activity [8]: Dose-dependent effect

CC(C)CCC[C@@H](C)[C@H]1CC[C@H]2[C@@H]3C[C@@H](O)[C@@]4(O)C[C@@H](O)CC[C@]4(C)[C@H]3CC[C@]12C
Activity [1]: Active | inhibition [3]: inactive
